Results as given in ChEMBL document CHEMBL3779846, “Evaluation of toxicity on epithelial and tumor cells of biaryl dipeptide tyrosines” (Eur J Med Chem, 2016).
The source made the active and inactive calls. The rule behind the calls is not given here.

Experiments:
[1] = tested on: SK-MEL-28; assay: Induction of mitochondrial membrane potential depolarization in human SK-MEL-28 cells at 200 uM after 24 hrs by JC-1 staining based flow cytometry; type: functional, cell-based
Outline: (§1)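 Cells were kept in […] with 10% FBS at 37 C and 5% CO2. They were plated at 1 × 10⁴ cells/well and treated after adhesion. They were then PBS-washed and stained with JC-1 ([…]) for 30 min at 37 C, then trypsinized and centrifuged. Flow cytometry acquired 10,000 events (excitation 488 nm, emission 529/590 nm). Read-out was the ratio of mean green to red fluorescence, from two independent assays.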

[2] = tested on: HUVEC; assay: Induction of mitochondrial membrane potential depolarization in HUVEC at 200 uM after 24 hrs by JC-1 staining based flow cytometry; type: cell-based; details: human; outline: as §1
[3] = tested on: HUVEC; assay: Induction of apoptosis in HUVEC assessed as increase in late apoptotic cells at 0.1 to 1 uM after 48 hrs by Annexin V-FITC/propidium iodide staining-based flow cytometry; type: cell-based; details: human
Outline: (§2)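 After adhesion, 1 × 10⁴ cells/well were exposed for 48 h with medium control and 0.1% DMSO vehicle. Cells washed with PBS, trypsinized and centrifuged (600 × g, 10 min). Stained with FITC-Annexin V (1:100 in binding buffer, 30 min) and propidium iodide, then read by flow cytometry for apoptotic, late apoptotic and necrotic fractions; three independent assays.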

[4] = tested on: SK-MEL-28; assay: Induction of apoptosis in human SK-MEL-28 cells assessed as increase in necrotic cells at 0.1 to 1 uM after 48 hrs by Annexin V-FITC/propidium iodide staining-based flow cytometry; type: functional, cell-based; outline: as §2
[5] = tested on: HUVEC; assay: Induction of apoptosis in HUVEC at 0.1 to 1 uM after 48 hrs by Annexin V-FITC/propidium iodide staining-based flow cytometry; type: cell-based; details: human; outline: as §2
[6] = tested on: SK-MEL-28; assay: Cytotoxicity against human SK-MEL-28 cells assessed as impairment in cell metabolism at 0.1 to 1 uM after 24 to 48 hrs by MTT assay; type: functional, cell-based
Outline: (§3)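 Cells maintained in […] with 10% FBS at 37 C, 5% CO2. 1 × 10³ cells/well plated, allowed 24 h adhesion, then treated in medium for 14, 24 or 48 h; vehicle 0.1% DMSO, 10% DMSO positive control. MTT converted to formazan, dissolved in DMSO, read at 570 nm. Expressed as % of untreated (RPMI-only) control; mean of three independent assays.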

[7] = tested on: HUVEC; assay: Cytotoxicity against HUVEC assessed as reduction in cell proliferation at 0.1 to 1 uM after 14 to 48 hrs by trypan blue staining based haemocytometer method; details: human
Outline: (§4)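 1 × 10⁴ cells/well in […] plus 10% FBS, treated after adhesion for 14, 24 or 48 h alongside medium control, 0.1% DMSO vehicle and 10% DMSO positive control. Cell number counted by trypan blue exclusion under optical microscopy; three independent assays.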

[8] = tested on: HUVEC; assay: Cytotoxicity against HUVEC assessed as impairment in cell metabolism at 0.1 to 1 uM after 24 to 48 hrs by MTT assay; type: ADME, cell-based; details: human; outline: as §3
[9] = tested on: SK-MEL-28; assay: Induction of mitochondrial membrane potential depolarization in human SK-MEL-28 cells at 0.1 to 1 uM after 48 hrs by JC-1 staining based flow cytometry; type: functional, cell-based
Outline: (§5)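 1 × 10⁴ cells/well exposed 48 h after adhesion; medium control and 0.1% DMSO vehicle. Washed, stained with JC-1 for 30 min at 37 C, 5% CO2, then trypsinized and run on flow cytometry, 10,000 events; excitation 488 nm, emission 529 and 590 nm. Valinomycin positive control. Output: green-to-red mean fluorescence ratio; two independent assays.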

[10] = tested on: SK-MEL-28; assay: Cytotoxicity against human SK-MEL-28 cells assessed as reduction in cell proliferation at 0.1 to 1 uM after 14 to 48 hrs by trypan blue staining based haemocytometer method; type: functional; outline: as §4
[11] = tested on: SK-MEL-28; assay: Induction of apoptosis in human SK-MEL-28 cells at 0.1 to 1 uM after 48 hrs by Annexin V-FITC/propidium iodide staining-based flow cytometry; type: functional, cell-based; outline: as §2
[12] = tested on: HUVEC; assay: Induction of mitochondrial membrane potential depolarization in HUVEC at 0.1 to 1 uM after 48 hrs by JC-1 staining based flow cytometry; type: cell-based; details: human; outline: as §5
[13] = tested on: SK-MEL-28; assay: Induction of apoptosis in human SK-MEL-28 cells assessed as increase in late apoptotic cells at 0.1 to 1 uM after 48 hrs by Annexin V-FITC/propidium iodide staining-based flow cytometry; type: functional, cell-based; outline: as §2
[14] = tested on: HUVEC; assay: Induction of apoptosis in HUVEC assessed as increase in necrotic cells at 0.1 to 1 uM after 48 hrs by Annexin V-FITC/propidium iodide staining-based flow cytometry; type: cell-based; details: human; outline: as §2

Row | Compound | Activity [1] | Activity [2] | Activity [3] | Activity [4] | Activity [5] | Activity [6] | Activity [7] | Activity [8] | Activity [9] | Activity [10] | Activity [11] | Activity [12] | Activity [13] | Activity [14]
1 | CC(C)[C@@H]1NC(=O)[C@H](C)OC(=O)[C@@H](C(C)C)NC(=O)[C@@H](C(C)C)OC(=O)[C@H](C(C)C)NC(=O)[C@H](C)OC(=O)[C@@H](C(C)C)NC(=O)[C@@H](C(C)C)OC(=O)[C@H](C(C)C)NC(=O)[C@H](C)OC(=O)[C@@H](C(C)C)NC(=O)[C@@H](C(C)C)OC1=O [VALINOMYCIN] | Active | Toxic |  |  |  |  |  |  |  |  |  |  |  | 
2 | COC(=O)[C@H](Cc1ccc(O)c(-c2ccc(OC)cc2)c1)NC(=O)[C@H](Cc1ccc(O)c(-c2ccc(OC)cc2)c1)NC(=O)OC(C)(C)C |  |  | Non-toxic | inactive | Non-toxic | Active | Non-toxic | Non-toxic | inactive | Active | inactive | Non-toxic | inactive | Non-toxic
